ChEMBL document CHEMBL4177684, “Design, synthesis, and biological evaluation of hydantoin bridged analogues of combretastatin A-4 as potential anticancer agents” (Bioorg Med Chem, 2017)
The source made the active and inactive calls. No cut-off for these calls is given here.

Key:
[1] = tested on: HeLa; experiment: Induction of apoptosis in human HeLa cells assessed as necrotic cells at 2 uM after 72 hrs by Annexin V-FITC/propidium iodide staining-based flow cytometric analysis (reference value: 0.5%); type: functional
[2] = tested on: HeLa; experiment: Antiproliferative activity against human HeLa cells by MTT assay; type: functional, cell-based
In short: (§1)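 Growth inhibition rate calculated per compound. IC₅₀ derived by curve fitting.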

[3] = tested on: A2780; experiment: Antiproliferative activity against human A2780 cells by MTT assay; type: functional, cell-based; in short: as §1
[4] = tested on: HCT-116; experiment: Antiproliferative activity against human HCT116 cells by MTT assay; type: functional, cell-based; in short: as §1
[5] = tested on: MDA-MB-231; experiment: Antiproliferative activity against human MDA-MB-231 cells by MTT assay; type: functional, cell-based; in short: as §1
[6] = Cytotoxicity against HOSEC at 10 to 50 uM by MTT assay relative to control; settings: human
[7] = tested on: A2780; experiment: Inhibition of colony formation of human A2780 cells incubated for 48 hrs followed by subsequent incubation for 7 to 10 days in fresh medium by gentian violet staining-based colony formation assay; type: functional, cell-based
In short: (§2)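 MDA-MB-231 or A2780 cells seeded at 1000 per well and grown 48 h at 37 °C, 5% CO₂. Then exposed to compound or DMSO for 48 h, medium replaced, and grown a further 7-10 days. Colonies fixed with methanol for 20 min and stained with gentian violet for 30 min. Three independent runs.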

[8] = tested on: MDA-MB-231; experiment: Inhibition of colony formation of human MDA-MB-231 cells incubated for 48 hrs followed by subsequent incubation for 7 to 10 days in fresh medium by gentian violet staining-based colony formation assay; type: functional, cell-based; in short: as §2
[9] = tested on: MDA-MB-231; experiment: Inhibition of colony formation of human MDA-MB-231 cells at 800 nM incubated for 48 hrs followed by subsequent incubation for 7 to 10 days in fresh medium by gentian violet staining-based colony formation assay; type: functional, cell-based; in short: as §2
[10] = (§3) Inhibition of pig brain tubulin polymerization measured every 1 min for 20 mins by spectrophotometric analysis; parameters: species or system Sus scrofa
[11] = species on record: Sus scrofa; experiment: as §3
[12] = tested on: HeLa; experiment: Cell cycle arrest in human HeLa cells assessed as accumulation of cells at G2/M phase after 24 hrs by propidium iodide staining-based flow cytometric analysis; type: functional
In short: (§4)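 HeLa cells treated with compound or DMSO, washed in PBS and fixed in 75% ethanol at -20 °C overnight. Stained with propidium iodide containing 0.1% RNase for 15 min in the dark at room temperature. DNA content read by flow cytometry to give cell-cycle phase distribution.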

[13] = tested on: HeLa; experiment: Cell cycle arrest in human HeLa cells assessed as accumulation of cells at G2/M phase at 2 uM after 12 hrs by propidium iodide staining-based flow cytometric analysis (reference value: 17.6%); type: functional; in short: as §4
[14] = tested on: HeLa; experiment: Induction of apoptosis in human HeLa cells assessed as viable cells at 0.5 uM after 72 hrs by Annexin V-FITC/propidium iodide staining-based flow cytometric analysis (reference value: 87.6%); type: functional; settings: read-out: Activity
[15] = tested on: HeLa; experiment: Induction of apoptosis in human HeLa cells assessed as early apoptotic cells at 0.5 uM after 72 hrs by Annexin V-FITC/propidium iodide staining-based flow cytometric analysis (reference value: […]); type: functional
[16] = tested on: HeLa; experiment: Induction of apoptosis in human HeLa cells assessed as late apoptotic cells at 0.5 uM after 72 hrs by Annexin V-FITC/propidium iodide staining-based flow cytometric analysis (reference value: 3.3%); type: functional
[17] = tested on: HeLa; experiment: Induction of apoptosis in human HeLa cells assessed as necrotic cells at 0.5 uM after 72 hrs by Annexin V-FITC/propidium iodide staining-based flow cytometric analysis (reference value: 0.5%); type: functional
[18] = tested on: HeLa; experiment: Induction of apoptosis in human HeLa cells assessed as viable cells at 1 uM after 72 hrs by Annexin V-FITC/propidium iodide staining-based flow cytometric analysis (reference value: 87.6%); type: functional; settings: read-out: Activity
[19] = tested on: HeLa; experiment: Induction of apoptosis in human HeLa cells assessed as early apoptotic cells at 1 uM after 72 hrs by Annexin V-FITC/propidium iodide staining-based flow cytometric analysis (reference value: […]); type: functional
[20] = tested on: HeLa; experiment: Induction of apoptosis in human HeLa cells assessed as late apoptotic cells at 1 uM after 72 hrs by Annexin V-FITC/propidium iodide staining-based flow cytometric analysis (reference value: 3.3%); type: functional
[21] = tested on: HeLa; experiment: Induction of apoptosis in human HeLa cells assessed as necrotic cells at 1 uM after 72 hrs by Annexin V-FITC/propidium iodide staining-based flow cytometric analysis (reference value: 0.5%); type: functional
[22] = tested on: HeLa; experiment: Induction of apoptosis in human HeLa cells assessed as viable cells at 2 uM after 72 hrs by Annexin V-FITC/propidium iodide staining-based flow cytometric analysis (reference value: 87.6%); type: functional; settings: read-out: Activity
[23] = tested on: HeLa; experiment: Induction of apoptosis in human HeLa cells assessed as early apoptotic cells at 2 uM after 72 hrs by Annexin V-FITC/propidium iodide staining-based flow cytometric analysis (reference value: […]); type: functional
[24] = tested on: HeLa; experiment: Induction of apoptosis in human HeLa cells assessed as late apoptotic cells at 2 uM after 72 hrs by Annexin V-FITC/propidium iodide staining-based flow cytometric analysis (reference value: 3.3%); type: functional
[25] = tested on: HeLa; experiment: Induction of apoptosis in human HeLa cells after 72 hrs by Annexin V-FITC/propidium iodide staining-based flow cytometric analysis; type: functional, cell-based
[26] = tested on: HeLa; experiment: Induction of cell cycle arrest in human HeLa cells assessed as increase in cyclin B1 expression levels at 1.25 to 20 uM after 24 hrs by Western blot analysis; type: functional, cell-based
In short: (§5)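 HeLa cells treated with compound or DMSO for 24 h and lysed; protein quantified by BCA. Run on 8-12% SDS-PAGE and blotted to PVDF. Blocked in 5% BSA/TBST for 1.5 h, primary antibody overnight at 4 °C, secondary 2 h at room temperature. Chemiluminescent detection.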

[27] = tested on: HeLa; experiment: Induction of cell cycle arrest in human HeLa cells assessed as increase in phosphorylated histone H3 levels at 1.25 to 20 uM after 24 hrs by Western blot analysis; type: functional, cell-based; in short: as §5
[28] = tested on: HUVEC; experiment: Antiangiogenic activity against HUVEC assessed as capillary like tube formation at 1 uM after 12 hrs by matrigel-based microscopic analysis; type: functional, cell-based; settings: Homo sapiens
In short: (§6)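 Matrigel pre-set in wells for 2 h at 37 °C, 5% CO₂. HUVECs (10⁴ per well) seeded in medium with compound or DMSO. Incubated 6-12 h, then capillary-like tube networks photographed under a microscope.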

[29] = tested on: HUVEC; experiment: Antiangiogenic activity against HUVEC assessed as capillary like tube formation at 2 uM after 6 to 12 hrs by matrigel-based microscopic analysis; type: functional, cell-based; settings: Homo sapiens; in short: as §6
[30] = tested on: A2780; experiment: Antitumor activity against human A2780 cells xenografted in Balb/c nude mouse assessed as tumor growth inhibition at 20 mg/kg, ip administered every other day relative to control; type: functional; settings: read-out: TGI
[31] = tested on: Mus musculus; experiment: Toxicity in Balb/c nude mouse xenografted with human A2780 cells assessed as body weight at 20 mg/kg, ip measured immediately after first dose (reference value: 21.74 +/- 0.63 g); type: organism-based; settings: in vivo
[32] = tested on: Mus musculus; experiment: Toxicity in Balb/c nude mouse xenografted with human A2780 cells assessed as body weight at 20 mg/kg, ip administered every other day measured at end of study (reference value: 22.35 +/- 0.74 g); type: organism-based; settings: in vivo
[33] = tested on: HeLa; experiment: Induction of apoptosis in human HeLa cells assessed as increase in p53 protein levels after 24 hrs Western blot analysis
[34] = tested on: HeLa; experiment: Induction of apoptosis in human HeLa cells assessed as increase in cleaved PARP1 protein levels after 24 hrs Western blot analysis

## COc1ccc(N2C(=O)N(C)C(=O)C2c2cc(OC)c(OC)c(OC)c2)cc1N (centres undefined)
[1]
  Activity: 2.2%
[2]
  IC50: 251 nM
[3]
  IC50: 186 nM
[4]
  IC50: 265 nM
[5]
  IC50: 279 nM
[6]
  Activity: ≤ 33%
[7]
  inhibition: Dose-dependent effect
[8]
  inhibition: Dose-dependent effect
[9]
  inhibition: Active
[10]
  IC50: 16.2 µM
[11]
  inhibition: Dose-dependent effect
[12]
  Activity: Dose-dependent effect
[13]
  Activity: 91.4%
[14]
  viability at 0.5 µM: 67.8%
[15]
  Activity: 25.3%
[16]
  Activity: 6.1%
[17]
  Activity: 0.8%
[18]
  viability at 1 µM: 43.2%
[19]
  Activity: 47.8%
[20]
  Activity: 8.7%
[21]
  Activity: 0.3%
[22]
  viability at 2 µM: 27.3%
[23]
  Activity: 53%
[24]
  Activity: 17.5%
[25]
  Activity: Dose-dependent effect
[26]
  Activity: Active
[27]
  Activity: Active
[28]
  Activity: Active
[29]
  Activity: Active
[30]
  inhibition in vivo at 20 mg/kg: 46.9%
[31]
  Activity: 21.62 g
[32]
  Activity: 22.05 g
[33]
  Activity: Dose-dependent effect
[34]
  Activity: Dose-dependent effect
